Experiments:
HCT-116 = assay: Cytotoxicity against human HCT116 cells by MTT assay; assay type: functional, cell-based
Outline: (§1)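 MTT-based growth inhibition of HCT116 and DU145 cells following an established protocol, with taxol as positive control.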

DU-145 = assay: Cytotoxicity against human DU145 cells by MTT assay; assay type: functional, cell-based; outline: as §1
RAW264.7 [1] = assay: Cytotoxicity against mouse RAW264.7 cells assessed as effect on cell viability at 50 uM by MTT assay; assay type: cell-based; settings: raw264.7, 50 µM
RAW264.7 [2] = assay: Inhibition of LPS-induced nitric oxide production in mouse RAW264.7 cells after 24 hrs by Griess assay; assay type: functional, cell-based; settings: RAW264.7, 24 h

Structure (SMILES) | IC50 (HCT-116) [µM] | IC50 (DU-145) [µM] | Activity (RAW264.7 [1]) | IC50 (RAW264.7 [2]) [µM]
C=C(C(=O)O)[C@H]1C[C@@]23O[C@@]2(C)CCC[C@]3(C)C[C@@H]1OC(C)=O | > 50 | > 50 | Non-Toxic | –
C=C(C(=O)O)[C@@H]1C[C@@H]2O[C@@]23CCC[C@H](C)[C@@]3(C)C1 | > 50 | > 50 | Non-Toxic | 10.8
C[C@@H]1C[C@H]2[C@@H]3CCC4=CC(=O)C=C[C@]4(C)[C@@]3(F)[C@@H](O)C[C@]2(C)[C@@]1(O)C(=O)CO [DEXAMETHASONE] | – | – | – | 10.7
C=C(C(=O)O)[C@@H]1CC=C2[C@H](O)CC[C@H](C)[C@@]2(C)C1 | > 50 | > 50 | Non-Toxic | 18.9

— ChEMBL document CHEMBL4251682, “Nitric Oxide Inhibitory Sesquiterpenoids and Its Dimers from Artemisia freyniana” (J Nat Prod, 2018)
